Among the data in ChEMBL document CHEMBL1140976, “1,2,3,4-tetrahydro-2-thioxopyrimidine analogs of combretastatin-A4” (Eur J Med Chem, 2008) are IC50 and EC50 values, retold here.

Type in all cases: functional, cell-based
One test relates to B16. Put plainly: Cytotoxicity against mouse B16 cells after 72 hrs by MTT assay. Particulars: B16, 72 h. Summed up: (§1)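 72-h MTT assay on murine cell lines (B16 melanoma, L1210 leukemia) grown in culture. IC50 is the compound concentration needed to reduce the cell population by 50% relative to an untreated control.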
The subject of the next test is L1210. Put plainly: Cytotoxicity against mouse L1210 cells after 72 hrs by MTT assay. The following applies: L1210, 72 h. The procedure, abridged:
as §1
On the technique in general: Tetrazolium dyes change colour on reduction, which living cells bring about.

The next test concerns A10. The test is described as follows: Reduction of cellular microtubules in interphase rat A10 cells. The procedure, abridged:
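Interphase cellular microtubules scored in A-10 aortic smooth muscle cells after exposure to compound. EC50 is the effective concentration that causes 50% loss of cellular microtubules.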

Structures are written as SMILES. A value given as a limit tells only on which side of the number the result lay.

`COc1cccc(C2C=C(c3cc(OC)c(OC)c(OC)c3)NC(=S)N2)c1` (stereo unspecified): the figures for the half-maximal inhibitory concentration (IC50) in the test on B16 and in the test on L1210 were 59.5 µM and over 100 µM, respectively.

With `COc1ccc(OC)c(C2=CC(c3ccc(OC)c([N+](=O)[O-])c3)NC(=S)N2)c1` (stereo unspecified), the IC50 is 42 µM with B16 and 2.2 µM in the test with L1210.

Take `COc1ccc(/C=C\c2cc(OC)c(OC)c(OC)c2)cc1O` [COMBRETASTATIN A4]: the IC50 is 0.003 µM in the test on B16 and 0.002 µM in the test with L1210.

Turning to `COc1cc(OC)c(C2C=C(c3cc(OC)c(OC)c(OC)c3)NC(=S)N2)c(OC)c1` (stereo unspecified), the IC50 was 6.3 µM in the test on B16 and 5.7 µM in the test with L1210.

Take `COc1ccc(OC)c(C2C=C(c3cc(OC)c(OC)c(OC)c3)NC(=S)N2)c1` (stereo unspecified): the IC50 was 36 µM in the test on B16 and 32 µM with L1210.

For `COc1ccc(C2C=C(c3cc(OC)c(OC)c(OC)c3)NC(=S)N2)cc1O` (stereo unspecified), in the test with A10, the midpoint of the response, the EC50, lay at 4.4 µM. Besides, the half-maximal inhibitory concentration (IC50) was 6 µM in the test with B16 and 0.5 µM with L1210.

`COc1cc(OC)c(C2C=C(c3cc(OC)ccc3OC)NC(=S)N2)c(OC)c1` (stereo unspecified) showed an EC50 with A10 of 2.9 µM. The IC50 stood at 6.1 µM with B16 and 0.4 µM in the test with L1210.

On to `COc1cc(C2=CC(c3cc(OC)c(OC)c(OC)c3)NC(=S)N2)cc(OC)c1OC` (stereo unspecified), for which the IC50 in the test on B16 and in the test on L1210 was over 100 µM throughout.

On to `COc1ccc(C2C=C(c3cc(OC)c(OC)c(OC)c3)NC(=S)N2)cc1OC` (stereo unspecified), for which the IC50 is over 100 µM in the test with B16 and 56.3 µM in the test on L1210.

Consider `COc1cc(C2=CC(c3ccc([N+](=O)[O-])cc3)NC(=S)N2)cc(OC)c1OC` (stereo unspecified), for which the IC50 with B16 and with L1210 was over 100 µM in each case.

Consider `COc1cc(C2=CC(c3ccc(Cl)cc3)NC(=S)N2)cc(OC)c1OC` (stereo unspecified), for which the half-maximal inhibitory concentration (IC50) in the test with B16 was determined as 55.5 µM; in the test on L1210 it was 48.3 µM.

Turning to `COc1ccc(C2C=C(c3cc(OC)c(OC)c(OC)c3)NC(=S)N2)cc1[N+](=O)[O-]` (stereo unspecified), the IC50 with B16 and in the test with L1210 was over 100 µM each time.

In general, IC50 refers to the midpoint of a concentration-inhibition curve. Low readings indicate greater potency, high ones weaker potency. In general, EC50 refers to the concentration giving half of the maximal effect. Lower therefore signals an effect from little substance.
